Experimental data from ChEMBL document CHEMBL1649441, “Potency and bactericidal activity of iclaprim against recent clinical gram-positive isolates” (2009).
Converted amounts (≈) assume the structure as drawn.

What was measured:
[1] = test system: Streptococcus sp. 'group B'; assay: microbe, parasite or virus in culture; conditions: read-out: INH
Staphylococcus aureus [2] = assay: Antibacterial activity against Methicillin-sensitive Staphylococcus aureus assessed as inhibition of bacterial growth at 1 ug/ml by CLSI broth microdilution method; assay type: functional
Enterococcus faecium [3] = assay: microbe, parasite or virus in culture; conditions: read-out: INH
Enterococcus faecalis [4] = assay: microbe, parasite or virus in culture; conditions: read-out: INH
[5] = test system: Streptococcus sp. 'group A'; assay: Antibacterial activity against Beta-hemolytic Streptococcus group A assessed as inhibition of bacterial growth at 2 ug/ml by CLSI broth microdilution method; assay type: functional
Procedure, shortened: (§1)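 Clinical isolates from skin/soft tissue, bloodstream and respiratory specimens were tested by broth microdilution per CLSI M7-A7 and M100-S18, with quality controls. Values are the number of isolates inhibited at each concentration, or MIC / percent susceptible. Highest concentration tested was 8 µg/ml for iclaprim and trimethoprim-sulfamethoxazole, and 64 µg/ml for trimethoprim.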

Enterococcus faecalis [6] = assay: Antibacterial activity against Enterococcus faecalis assessed as inhibition of bacterial growth at 8 ug/ml by CLSI broth microdilution method; assay type: functional
Procedure, shortened: as §1

[7] = test system: Streptococcus sp. 'group A'; assay: Antibacterial activity against Beta-hemolytic Streptococcus group A assessed as inhibition of bacterial growth at 0.03 ug/ml by CLSI broth microdilution method; assay type: functional
Procedure, shortened: as §1

Enterococcus faecalis [8] = assay: microbe, parasite or virus in culture; conditions: read-out: INH; remark: listed apart in the source
[9] = test system: Streptococcus sp. 'group A'; assay: Antibacterial activity against Beta-hemolytic Streptococcus group A assessed as inhibition of bacterial growth at […] by CLSI broth microdilution method; assay type: functional
Staphylococcus aureus [10] = assay: Antibacterial activity against Methicillin-resistant Staphylococcus aureus assessed as inhibition of bacterial growth at 0.06 ug/ml by CLSI broth microdilution method; assay type: functional
Procedure, shortened: (§2)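 Recent clinical isolates from skin/soft tissue, bloodstream and respiratory specimens. Tested by broth microdilution per CLSI M7-A7 and M100-S18, with the appropriate quality controls. The thymidine content of the test medium was assessed to rule out artifactual inhibition.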

Enterococcus faecalis [11] = assay: Antibacterial activity against Enterococcus faecalis assessed as inhibition of bacterial growth at 1 ug/ml by CLSI broth microdilution method; assay type: functional
Procedure, shortened: as §1

[12] = test system: Streptococcus sp. 'group A'; assay: microbe, parasite or virus in culture; conditions: read-out: INH
Staphylococcus aureus [13] = assay: microbe, parasite or virus in culture; conditions: read-out: INH
Staphylococcus aureus [14] = assay: Antibacterial activity against Methicillin-resistant Staphylococcus aureus assessed as susceptible isolates by CLSI broth microdilution method; assay type: functional
Staphylococcus aureus [15] = assay: Antibacterial activity against Methicillin-sensitive Staphylococcus aureus assessed as inhibition of bacterial growth at 4 ug/ml by CLSI broth microdilution method; assay type: functional
Staphylococcus aureus [16] = assay: Antibacterial activity against Methicillin-sensitive Staphylococcus aureus by CLSI broth microdilution method; assay type: functional
Staphylococcus aureus [17] = assay: microbe, parasite or virus in culture; conditions: read-out: INH; remark: listed apart in the source
Enterococcus faecalis [18] = assay: microbe, parasite or virus in culture; conditions: read-out: INH; remark: listed apart in the source
Enterococcus faecium [19] = assay: Antibacterial activity against Enterococcus faecium assessed as inhibition of bacterial growth at 8 ug/ml by CLSI broth microdilution method; assay type: functional
Enterococcus faecium [20] = assay: Antibacterial activity against Enterococcus faecium assessed as inhibition of bacterial growth at 1 ug/ml by CLSI broth microdilution method; assay type: functional
Staphylococcus aureus [21] = assay: Antibacterial activity against Methicillin-resistant Staphylococcus aureus assessed as inhibition of bacterial growth at 1 ug/ml by CLSI broth microdilution method; assay type: functional
Procedure, shortened: as §2

Staphylococcus aureus [22] = assay: microbe, parasite or virus in culture; conditions: read-out: INH; remark: listed apart in the source
Enterococcus faecium [23] = assay: microbe, parasite or virus in culture; conditions: read-out: INH; remark: listed apart in the source
[24] = test system: Streptococcus sp. 'group B'; assay: Antibacterial activity against Beta-hemolytic Streptococcus group B assessed as inhibition of bacterial growth at […] by CLSI broth microdilution method; assay type: functional; note: tested at 0.25 µg/mL
Staphylococcus aureus [25] = assay: Antibacterial activity against Methicillin-sensitive Staphylococcus aureus assessed as resistant isolates by CLSI broth microdilution method; assay type: functional
Staphylococcus aureus [26] = assay: Antibacterial activity against Methicillin-sensitive Staphylococcus aureus assessed as inhibition of bacterial growth at 0.03 ug/ml by CLSI broth microdilution method; assay type: functional; design: Activity: scale not given: the % may be the effect or the level left
Procedure, shortened: as §2

[27] = test system: Streptococcus sp. 'group B'; assay: Antibacterial activity against Beta-hemolytic Streptococcus group B assessed as inhibition of bacterial growth at 8 ug/ml by CLSI broth microdilution method; assay type: functional
Procedure, shortened: as §1

Enterococcus faecium [28] = assay: Antibacterial activity against Enterococcus faecium assessed as inhibition of bacterial growth at 4 ug/ml by CLSI broth microdilution method; assay type: functional
Staphylococcus aureus [29] = assay: microbe, parasite or virus in culture; conditions: read-out: INH; remark: listed apart in the source
Staphylococcus aureus [30] = assay: Antibacterial activity against Methicillin-resistant Staphylococcus aureus assessed as inhibition of bacterial growth at […] by CLSI broth microdilution method; assay type: functional; note: tested at 0.25 µg/mL
Enterococcus faecalis [31] = assay: Antibacterial activity against Enterococcus faecalis assessed as inhibition of bacterial growth at <= 0.008 ug/ml by CLSI broth microdilution method; assay type: functional
Procedure, shortened: as §1

Enterococcus faecium [32] = assay: Antibacterial activity against Enterococcus faecium assessed as inhibition of bacterial growth at 0.015 ug/ml by CLSI broth microdilution method; assay type: functional
Procedure, shortened: as §1

Enterococcus faecium [33] = assay: Antibacterial activity against Enterococcus faecium assessed as inhibition of bacterial growth at <= 0.008 ug/ml by CLSI broth microdilution method; assay type: functional
Staphylococcus aureus [34] = assay: Antibacterial activity against Methicillin-sensitive Staphylococcus aureus assessed as inhibition of bacterial growth at 0.015 ug/ml by CLSI broth microdilution method; assay type: functional
Staphylococcus aureus [35] = assay: Antibacterial activity against Methicillin-resistant Staphylococcus aureus assessed as inhibition of bacterial growth at 0.03 ug/ml by CLSI broth microdilution method; assay type: functional
Procedure, shortened: as §2

Staphylococcus aureus [36] = assay: Antibacterial activity against Methicillin-resistant Staphylococcus aureus assessed as inhibition of bacterial growth at 0.015 ug/ml by CLSI broth microdilution method; assay type: functional
Procedure, shortened: as §2

[37] = test system: Streptococcus sp. 'group A'; assay: Antibacterial activity against Beta-hemolytic Streptococcus group A assessed as inhibition of bacterial growth at 0.015 ug/ml by CLSI broth microdilution method; assay type: functional
Procedure, shortened: as §1

[38] = test system: Streptococcus sp. 'group B'; assay: Antibacterial activity against Beta-hemolytic Streptococcus group B assessed as inhibition of bacterial growth at 0.015 ug/ml by CLSI broth microdilution method; assay type: functional
Procedure, shortened: as §1

Staphylococcus aureus [39] = assay: Antibacterial activity against Methicillin-resistant Staphylococcus aureus assessed as inhibition of bacterial growth at <= 0.008 ug/ml by CLSI broth microdilution method; assay type: functional
Procedure, shortened: as §2

[40] = test system: Streptococcus sp. 'group A'; assay: Antibacterial activity against Beta-hemolytic Streptococcus group A assessed as inhibition of bacterial growth at <= 0.008 ug/ml by CLSI broth microdilution method; assay type: functional
Procedure, shortened: as §1

Staphylococcus aureus [41] = assay: Antibacterial activity against Methicillin-sensitive Staphylococcus aureus assessed as inhibition of bacterial growth at <= 0.008 ug/ml by CLSI broth microdilution method; assay type: functional
Procedure, shortened: as §2

Enterococcus faecalis [42] = assay: Antibacterial activity against Enterococcus faecalis assessed as inhibition of bacterial growth at 0.015 ug/ml by CLSI broth microdilution method; assay type: functional
Procedure, shortened: as §1

Structure (SMILES)	inhibition at 1 µg/mL (Staphylococcus aureus [2])	inhibition at 2 µg/mL [5]	inhibition at 8 µg/mL (Enterococcus faecalis [6])	inhibition at 0.03 µg/mL [7]	inhibition at […] [9]	inhibition at 0.06 µg/mL (Staphylococcus aureus [10])	inhibition at 1 µg/mL (Enterococcus faecalis [11])	inhibition at 4 µg/mL (Staphylococcus aureus [15])	MIC50 (Staphylococcus aureus [16])	MIC90 (Staphylococcus aureus [16])	inhibition at 8 µg/mL (Enterococcus faecium [19])	inhibition at 1 µg/mL (Enterococcus faecium [20])	inhibition at 1 µg/mL (Staphylococcus aureus [21])	inhibition at […] [24]	inhibition at 8 µg/mL [27]	inhibition at 4 µg/mL (Enterococcus faecium [28])	inhibition at […] (Staphylococcus aureus [30])	other results
COc1cc(Cc2cnc(N)nc2N)cc(OC)c1OC [TRIMETHOPRIM]	90.2%	100%	70.6%	0.8%	45.9%	< 0.1%	64.5%	98.5%	1 µg/mL (≈ 3.44 µM)	1 µg/mL (≈ 3.44 µM)	41.6%	38%	88.5%	0.5%	100%	38.9%	5.7%	inhibition at 32 µg/mL [1]: 100%; inhibition at 64 µg/mL (Enterococcus faecium [3]): 60.7%; inhibition at 32 µg/mL (Enterococcus faecalis [4]): 71%; inhibition at 64 µg/mL (Enterococcus faecalis [8]): 72.9%; inhibition at 32 µg/mL [12]: 100%; inhibition at 32 µg/mL (Staphylococcus aureus [13]): 98.7%; Activity (Staphylococcus aureus [14]): 92.9%; inhibition at 16 µg/mL (Staphylococcus aureus [17]): 98.7%; inhibition at 16 µg/mL (Enterococcus faecalis [18]): 70.6%; inhibition at 64 µg/mL (Staphylococcus aureus [22]): 94.6%; inhibition at 32 µg/mL (Enterococcus faecium [23]): 55.1%; Activity (Staphylococcus aureus [25]): 1.3%; Activity (Staphylococcus aureus [26]): 0%; inhibition at 64 µg/mL (Staphylococcus aureus [29]): 98.7%
COc1cc(Cc2cnc(N)nc2N)c2c(c1OC)OC(C1CC1)C=C2 (stereo unspecified)	98.7%	100%	1.9%	94.9%	100%	69.6%	71%	99.9%	0.06 µg/mL (≈ 0.169 µM)	0.12 µg/mL (≈ 0.339 µM)	75.6%	42.2%	93.8%	91.2%	100%	74.9%	92.3%	inhibition (INH) (Enterococcus faecalis [31]): 25.5%; inhibition at 0.015 µg/mL (Enterococcus faecium [32]): 36.3%; inhibition (INH) (Enterococcus faecium [33]): 33.7%; inhibition at 0.015 µg/mL (Staphylococcus aureus [34]): 0.3%; inhibition at 0.03 µg/mL (Staphylococcus aureus [35]): 12.8%; inhibition at 0.015 µg/mL (Staphylococcus aureus [36]): 0.4%; inhibition at 0.015 µg/mL [37]: 77.6%; inhibition at 0.015 µg/mL [38]: 0.5%; inhibition (INH) (Staphylococcus aureus [39]): 0.1%; inhibition (INH) [40]: 30.5%; inhibition at 0.03 µg/mL (Staphylococcus aureus [26]; Staphylococcus aureus): 6.1%; inhibition (INH) (Staphylococcus aureus [41]): 0.1%; inhibition at 0.015 µg/mL (Enterococcus faecalis [42]): 57.7%
